# Only some compounds are listed: those with a hit (about 1.9% of all), similar ones and a draw of the others.
# PLC-beta3 inh – blocks human PLC-beta3 enzyme activity | Purified PLC-beta3, fluorogenic substrate, fluorescence | 0.18% of 370,000 active | inhibition, % at 12.2 µM | AID 720704 | Q01970; in the data active means inhibition above about 11%
# PLC-gamma1 inh – PLC-gamma1 (human) inhibition, primary screen. P19174. purified PLC-gamma1, fluorogenic substrate, fluorescence. inhibition, % at 12.2 µM. 0.84% of 370,000 active; in the data active means inhibition above about 9.5%
# ASAP1 inh – inhibitors of human ASAP1 ArfGAP activity; Q9ULH1; ASAP1-stimulated ARF1 GTP hydrolysis, GDP FP detection; inhibition, % at 16.5 µM; 0.19% of 360,000 active; in the data active means inhibition above about 25%
# ARFGAP1 inhibitor – rat ARFGAP1 inhibition; Q62848; Arfgap1-stimulated ARF1 GTP hydrolysis, GDP FP detection; inhibition, % at 16.5 µM; 0.26% of 360,000 active; AID 651572;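 active means inhibition above a per-plate limit, mean inhibition of low control wells plus 3 SD, cut at about 25% in these data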
#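 Material: truncated rat Arfgap1 GAP domain; Incubation: compound-enzyme preincubation 20 min, reaction 120 min, detection 60 min, 25 °C; Read-out: percent inhibition of Arfgap1-stimulated GTP hydrolysis; Technique: FP, GDP Alexa 633 tracer displaced from anti-GDP antibody, 620/688 nm; Controls: No-Arfgap1 wells (100%) versus DMSO full-reaction wells (0%); Replication: single well per compound.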
# HGIII-sPLA2 inh – Inhibits HGIII-sPLA2 liposome hydrolysis, primary screen; inhibition, % at 12.2 µM; QFRET BODIPY PC-A2 liposome hydrolysis, fluorescence; AID 743126; Q9NZ20; 0.56% of 370,000 active;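 active means inhibition above mean plus 3 SD of compounds lying within the high and low control bounds, cut at about 19% in these data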
# ARFGAP1 inh conf – rat ARFGAP1 inhibition, confirmed; inhibition, % at 16.5 µM; AID 651608; 30% of 890 active; shares compounds with ARFGAP1 inhibitor; ARFGAP1-stimulated ARF1 GTP hydrolysis, GDP tracer FP;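 active means average inhibition over triplicates above the hit cutoff set in the earlier primary screen, cut at about 25% in these data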
# Numbers stand for hits; – = inactive; · = no result given; + = active, no number.
SMILES,PLC-beta3 inh,PLC-gamma1 inh,ASAP1 inh,ARFGAP1 inhibitor,HGIII-sPLA2 inh,ARFGAP1 inh conf
O=C(Nc1nnc(Cc2ccc([N+](=O)[O-])cc2)s1)Nc1ccccc1F,–,–,–,60,–,–
O=C(Cc1ccccc1)NC1(O)C(=O)c2ccccc2C1=O,–,–,–,27.3,–,–
Nc1ccc2nc(-c3cccc(-c4nc5ccc(N)cc5[nH]4)c3)[nH]c2c1,–,–,–,60,–,106
CCOn1c(-n2nc(C)cc2C)nc2ccccc2c1=O,–,–,–,–,–,·
C[C@@H]1C[C@H](O)CCCCCC(=O)Cc2cc(O)cc(O)c2C(=O)O1,–,–,·,·,–,·
C[C@H](CO)N1C[C@H](C)[C@@H](CN(C)C(=O)Nc2ccc(C(F)(F)F)cc2)Oc2ccc(NC(=O)Nc3ccccc3)cc2C1=O,–,–,–,30,–,–
CC1CCCCN1CC(O)COCCC12CC3CC(CC(C3)C1)C2 (stereo not given),–,–,–,25,–,–
Cc1cc(N2CCN(C)CC2)nc2ccc(NC(=O)c3ccc4c(c3)OCO4)cc12,–,–,–,–,–,·
COc1ccc(N(C(=O)c2ccco2)C(C(=O)NC2CCCC2)c2cccnc2)c(OC)c1 (stereo not given),–,–,–,26,–,–
O=C(NN1CCCCC1)c1cccc2ccccc12,–,–,–,–,–,·
O=C(N/N=C/c1sc(=O)n(Cc2ccc(Br)cc2)c1Cl)c1ccco1,–,–,–,39,–,54
O=C(Cn1cc(C(=O)C(F)(F)F)c2ccccc21)NCc1ccco1,–,–,–,–,–,·
CN(Cc1ccccc1)C(=O)OCc1cn(Cc2ccccc2)nn1,–,–,·,·,–,·
CC1(C)CC(=O)C=C(Nc2ccccc2N)C1,–,–,–,–,–,·
CCCC(=O)NC1CCc2cc(OC)c(OC)c(OC)c2-c2ccc(OC)c(=O)cc21 (stereo not given),–,–,–,–,–,·
O=C(CCCNC(=O)/C(=C/c1ccccc1F)NC(=O)c1ccccc1)OCc1ccccc1,–,–,–,27,–,–
C[C@H]1COc2cc(Br)ccc2S(=O)(=O)N1Cc1cn(Cc2ccc(C(F)(F)F)cc2)nn1,–,–,·,·,–,·
Cc1ccccc1-n1c(=O)cc(N2CCc3ccccc32)[nH]c1=O,–,–,–,25,–,–
CCOC(=O)CC[C@H]1CC[C@]2(CCCN(C(=O)c3cccnc3)C2)O1,–,–,·,·,–,·
COc1cccc(-c2cc(C(=O)NCC3CCCO3)c3cc(Br)cc(C)c3n2)c1 (stereo not given),–,–,–,–,–,·
O=C(Nc1nc(Cc2ccccc2)c(Cc2ccccc2)n1Cc1ccccc1)c1ccccc1,–,–,·,·,–,·
COc1ccc(OC)c([N+](=O)[O-])c1C(N)=O,–,–,–,26,–,–
C[C@@H](O)[C@H]1O[C@]2(C)CCC[C@H]1O2,–,–,–,–,–,·
O=C(Nc1nc2c(Br)cccc2s1)c1ccc2c(c1)OCCO2,–,–,·,·,–,·
CC(OC(=O)C1CCN(c2ccc(C(F)(F)F)cn2)CC1)C(=O)Nc1cccc([N+](=O)[O-])c1 (stereo not given),–,–,–,27,–,–
SMILES,PLC-beta3 inh,PLC-gamma1 inh,ASAP1 inh,ARFGAP1 inhibitor,HGIII-sPLA2 inh,ARFGAP1 inh conf
CCN(CC)CCNC(=O)c1ccc(NC(=O)c2cc(-c3ccco3)nc3ccccc23)cc1,–,–,–,26,–,–
Cc1cccc(NC(=O)C2(c3cccs3)CCOCC2)c1,–,–,–,35,–,–
Cc1ccc2sc(-c3ccc(NC(=O)c4cc(-n5cnnc5)ccc4Cl)cc3)nc2c1,–,–,–,28,–,–
Cc1ccc(C2C(C#N)=C(N)Oc3cc4c(cc32)OCO4)cc1 (stereo not given),–,–,–,25,–,–
CCOc1ccc(CN2CCN(Cc3cccc4c3OCO4)CC2CCO)cc1 (stereo not given),–,–,–,–,–,·
O=S(=O)(c1ccccc1)N1CCN(CCc2ccccc2)CC1,–,–,–,–,–,·
O=C(NCc1cccs1)c1cc2c(s1)-c1ccccc1OC2,–,–,–,47,–,47
O=C1CCN(Cl)C(=O)N1Cl,–,–,–,26,–,–
COC(=O)c1ccc(N2CCN(C)CC2)c(NC(=O)COc2ccccc2Cl)c1,–,–,–,27,–,–
CC(C)c1cccc(C(C)C)c1NC(=O)OC1CCCCC1,–,–,–,28,–,–
COC(=O)C(N)Cc1ccc(OC)c([N+](=O)[O-])c1 (stereo not given),–,–,–,–,–,·
CN(CCO)C1=NS(=O)(=O)c2cc([N+](=O)[O-])ccc21,–,–,–,30,–,–
CC(C)c1ccc(N2C(=NC(=O)C3CCCO3)SC3CS(=O)(=O)CC32)cc1 (stereo not given),–,–,–,–,–,·
CC(=O)Nc1cccc(-c2cc(NC=O)c3ncc(-c4ccc(C(C)=O)cc4)n3c2)c1,–,–,–,25,–,–
O=S(=O)(CC1NCc2ccccc21)NCc1ccc(F)cc1 (stereo not given),–,–,·,·,–,·
CCOc1ccc(-c2nnn(CC(=O)NCc3ccc4c(c3)OCO4)n2)cc1,–,–,–,29,–,–
Cc1ccc(C(=O)N2CCC[C@@H]2C(=O)N2CCC[C@H]2C(=O)NCc2ccccc2)cc1,–,–,–,–,–,·
CCCCCN1CCCCC(NC(=O)c2ccc3ccccc3c2)C1=O (stereo not given),–,–,·,·,–,·
COc1cc(Cn2cc([C@]34C[C@H]5C(=O)N(C)CC(=O)N5[C@H]3N(S(=O)(=O)c3ccccc3)c3ccccc34)c3ccccc32)cc(OC)c1,–,–,·,·,–,·
CCN(CC)CCNC(=O)c1ccc(NC(=O)c2cn(-c3ccccc3)nc2-c2cccs2)cc1,–,–,–,39,–,56
Nc1c(Br)c(=O)[nH]c(=O)n1-c1ccccc1,–,–,–,–,–,·
Nc1cc2[nH]c(=O)c3ccccc3c2cc1[N+](=O)[O-],–,–,–,28,–,–
c1ccc2c(c1)COc1c3ncccc3nn1-2,–,–,–,+,–,–
O=C(CN(c1ccc(F)cc1)S(=O)(=O)c1ccc2c(c1)OCCO2)Nc1ccc2c(c1)OCO2,–,–,–,27,–,–
COc1ccc(N(C(=O)c2ccco2)C(C(=O)NC2CCCC2)c2ccc(C)cc2)c(OC)c1 (stereo not given),–,–,–,–,–,·
CCOc1ccc(N(CC(=O)Nc2c(C)n(C)n(-c3ccccc3)c2=O)S(=O)(=O)c2ccc3c(c2)N(C(=O)C2CCC2)CC3)cc1,–,–,·,·,–,·
CCNC(=O)N(C)[C@H]1C[C@H]2c3[nH]c4c(-c5cccc(C)c5)cccc4c3CCN2C[C@H]1[C@H](C)O,–,–,·,·,–,·
